From ChEMBL document CHEMBL1124624, “Synthesis and biological evaluation of 4,6-diethyl-1,3,4,5-tetrahydropyrano[4,3-b]indole-4-acetic acid, an isomer of etodolac” (J Med Chem, 1989)

Assays:
[1] = In vitro inhibition of prostaglandin E2 production in cultured chondrocytes; type: functional, cell-based
Method in brief: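 Cultured chondrocytes were exposed to compound at neutral pH over a short incubation period. Prostaglandin E2 production was measured, and inhibitory potency is given as an IC50.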

[2] = tested on: Rattus norvegicus; experiment: Antiinflammatory activity of the perorally administered compound assessed in adjuvant arthritis assay in rat; type: functional; conditions: po
Method in brief: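 Rats given test compound by mouth in the curative (established-disease) adjuvant arthritis/edema model. Inhibition of paw edema was scored, and potency is given as an ED50 in mg/kg.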

Structure (SMILES)	IC50 [1] [nM]	ED50 [2] [mg/kg]
CCC1(CC(=O)O)SCCc2c1[nH]c1ccccc21 (configuration not stated)	300	> 25
CCc1cccc2c3c([nH]c12)C(CC)(CC(=O)O)CCCC3 (configuration not stated)		> 50
CCC1(CC(=O)O)OCCc2c1[nH]c1ccccc21 (configuration not stated)	100	6.8
CCc1cccc2c3c([nH]c12)C(CC)(CC(=O)O)CCC3 (configuration not stated)	20	1.9
CCc1cccc2c3c([nH]c12)C(CC)(CC(=O)O)COC3 (configuration not stated)	50	3
CCc1cccc2c3c([nH]c12)C(CC)(CC(=O)O)CC3 (configuration not stated)		6.2
CCc1cccc2c3c([nH]c12)C(CC)(CC(=O)O)OCC3 (configuration not stated) [ETODOLAC]	23	0.7
